Screening data (PubChem)
Sampled rows, rich in hits. Any-hit rate of the full collection: about 5.3%.
NALP3 yeast inh – inhibitors of NALP3 inflammasome in yeast; inhibition, % at 10 µM; actives 0.39% (n = 330,000); Yeast reconstituted NLRP3/ASC/caspase-1, beta-gal luminescence, 24 h;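 active = inhibition of 50% or more; inactive = inhibition below 50%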;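 note: plate controls were induced DMSO wells for no effect and uninduced yeast grown without galactose for full effect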
CSC inhib – blocks cancer stem cells; cancer stem cell-like cells viability, luminescence; inhibition, % at 7.5 µM; actives 1.1% (n = 300,000); AID 2717; in the data active = inhibition above about 75%; inconclusive = no clear call, values can overlap the other calls; tested in HMLE shEcad cells
Mdm2-MdmX inh – inhibitors of human Mdm2/MdmX interaction; O15151+Q00987; SaOS-2 split-luciferase Mdm2/MdmX complementation, luminescence; inhibition, % at 8 µM; actives 3% (n = 330,000);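 active = inhibition of at least 50% at 8 µM in the primary screen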
T cruzi inh – blocks replication of Trypanosoma cruzi; T. cruzi beta-gal in NIH3T3, luminescence, 90 h; inhibition, % (test concentration not listed); actives 1.4% (n = 300,000);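 active = mean inhibition across valid replicates above about 55%, limit read from the data; inconclusive = mean below that limit but half or more replicates reach it; inactive = mean below it, under half of replicates reach it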;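 note: signal also drops with host cell toxicity which is not excluded here; 0% = plate median of DMSO wells and 100% = zero luminescence signal; higher percent means less beta-gal luminescence so fewer parasites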
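System: mouse NIH/3T3 fibroblasts infected with β-gal-expressing T. cruzi Tulahuen C4 / Input: NIH/3T3 cells, 5,000 per well / Buffer or medium: Low-serum DMEM with 2% FBS / Probe or stimulus: 5000 reporter trypomastigotes per well / Schedule: ≥90 h infection period, 3 h prior cell attachment / Measured by: GalScreen luminescence, 60 min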
Calb FLC – C. albicans growth modulation with fluconazole | AID 1979 | growth inhibition, % (concentration not given with the values) | C. albicans CaCi-2 + fluconazole, Alamar Blue growth, 48 h | actives 0.57% (n = 300,000);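 active = growth inhibition above about 58% in most replicates, limit read from the data, passing the limit was not always enough; inconclusive = exactly half the replicates above a set limit; inactive = most replicates below a set limit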;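 note: all wells also contain fluconazole at 8 µg/ml as a sub-toxic cotreatment; 0% = median of DMSO wells and 100% = median of geldanamycin control wells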
Beta apoptosis – beta cell apoptosis inhibition. INS-1E cytokine-induced death, ATP luminescence, 48 h; percent of positive-control rescue, neutral wells zero. protection from apoptosis, % (test concentration not listed). actives 0.8% (n = 300,000);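 active = Every replicate reaches about 75%, or at least half do and their mean reaches it too, limit read from the data; inconclusive = At least half of replicates reach the limit but their mean does not; inactive = Under half of replicates reach the limit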;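 note: 0% = cytokine-treated negative control wells and 100% = positive control rescue; higher means more ATP so stronger rescue from cytokine killing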
Mdm2-MdmX conf – human Mdm2/MdmX binding inhibition, confirmed; shares compounds with Mdm2-MdmX inh; luminescent assay; inhibition, % at 8 µM; actives 55% (n = 10,000); in the data active = inhibition above about 40%
FLuc counter – full-length luciferase inhibition in Mdm2/MdmX counter-screen; shares compounds with Mdm2-MdmX inh; SaOS-2 full-length luciferase counterscreen, luminescence; inhibition, % at 8 µM; actives 77% (n = 6,200); AID 504607;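 active = mean inhibition at 8 µM reaching about 37%, which flags the compound as non-specific, limit read from the data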;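 note: p53-null SaOS-2 cells with luciferase driven by a doxycycline-inducible promoter; compound on cells about two nights before reading with doxycycline added after day one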
* marks the source's active call; other numbers are inactive results; ? = inconclusive; . = no result shown.

SMILES	NALP3 yeast inh	CSC inhib	Mdm2-MdmX inh	T cruzi inh	Calb FLC	Beta apoptosis	Mdm2-MdmX conf	FLuc counter
O=[N+]([O-])c1ccc(-c2nc(NCc3ccccc3)c3ccccc3n2)cc1	11	21	60*	5	31	13	-5	.
COc1ccc(C[C@H]2CN3C(=NC[C@@H]3C(C)C)N2C[C@H](C)NC(=O)c2ccc(C)c(Br)c2)cc1	-4	44	52*	31	-12	8	20	.
COC(=O)c1ccccc1NC(=O)c1cc(-c2ccco2)on1	21	7	-6	-5	15	-1	.	.
Cc1cc(=O)n(CCO)c(O)c1C#N	1	-10	12	-7	-1	2	.	.
CCCCN(C)S(=O)(=O)c1ccc(C(=O)Nc2nnc(CSC)o2)cc1	14	-13	51*	-33	3	.	27	.
Cn1cc([N+](=O)[O-])c(C(=O)Nc2ccc3nc(-c4ccccc4)[nH]c3c2)n1	-7	.	-67	-35	1	-4	.	.
O=C(CN1C(=O)NC2(CCOc3ccccc32)C1=O)c1cccs1 (centres undefined)	-2	-9	-14	.	.	-4	.	.
CCOC(=O)N1C(=O)[C@](c2ccc(Cl)cc2)(C(C)C)N1C(=O)OCC	28	17	80*	-25	-15	11	44*	49*
CCN(CC)S(=O)(=O)c1ccc2c(c1)C(=NO)c1cc(S(=O)(=O)N(CC)CC)ccc1-2	4	85*	83*	63*	-1	22	68*	24
O=C(NCc1cccnc1)/C(=C/c1ccc(-c2ccc(Cl)cc2)o1)S(=O)(=O)c1ccccc1	-9	110*	82*	49	19	104*	100*	52*
CC1CCN(C(=O)c2cc3nc(-c4ccccc4)cc(-c4ccccc4)n3n2)CC1	14	35	44	42	9	26	.	.
Cc1cccc2sc(N(CCN3CCOCC3)C(=O)CCS(=O)(=O)c3ccccc3)nc12	36	2	69*	-8	3	.	46*	68*
O=[N+]([O-])c1ccc(/C=C/C2=NN(c3ccccc3)C(c3ccco3)C2)cc1 (centres undefined)	.	30	.	.	.	-1	.	.
C=CCn1c(SCC(=O)c2[nH]c(C)c(C(=O)OCC)c2C)nc2scc(-c3ccccc3)c2c1=O	5	6	95*	25	-3	-4	60*	46*
Cc1cc(=O)oc2cc(OCCc3ccccc3)ccc12	31	22	42	13	0	-5	.	.
COc1ccc2[nH]c(=O)c(CN(c3ccccc3OC)S(=O)(=O)c3ccccc3)cc2c1	15	30	60*	20	5	6	38	89*
COc1ccc(-[n+]2c(C)cc(/C=C3\Sc4ccccc4N3C)cc2C)cc1	12	56	83*	43	-6	116*	78*	16
NNc1nc(-c2ccccc2)cc(-c2ccc(Br)cc2)n1	16	53	37	16	4	7	.	.
O=C(Nc1ccncc1)c1cccc(S(=O)(=O)N2CCOCC2)c1	13	23	-24	-4	-11	-3	.	.
COc1ccc(NC(=O)Nc2ccc3c(c2)C(=O)N([C@H](C)CO)C[C@H](C)[C@@H](CN(C)S(=O)(=O)c2ccc(F)cc2)O3)cc1	-1	.	10	.	.	4	.	.
O=C(/C=C/c1ccc2c(c1)OCO2)Nc1nc2ccccc2s1	-5	67	48	-22	1	58	.	.
O=C(NC1CCCCC1)C(c1cccnc1)N(C(=O)CCl)c1ccccc1Cl (centres undefined)	21	24	95*	-9	-5	-8	99*	59*
COc1ccc(/C=N/Nc2cc(C)nc(-n3nc(C)cc3C)n2)c(OC)c1	25	7	55*	37	16	82*	38	48*
COc1ccc(CC2(CO)COc3ccccc3C2=O)cc1 (centres undefined)	32	49	51*	-4	-1	0	39	85*
S=C(NCc1ccccc1)Nc1cccc(Cl)c1	25	-4	9	9	-2	1	.	.
SMILES	NALP3 yeast inh	CSC inhib	Mdm2-MdmX inh	T cruzi inh	Calb FLC	Beta apoptosis	Mdm2-MdmX conf	FLuc counter
Cc1ccc(C(NC(=O)C2CCCCC2)c2c(O)ccc3ccccc23)cc1 (centres undefined)	-13	54	80*	45	?	41	61*	49*
CN1CCN(C(=O)CSc2nc(-c3cccs3)cc(-c3cccs3)c2C#N)CC1	.	-4	.	26	45	9	.	.
O=C(Nc1ccc([N+](=O)[O-])cc1)C(=O)Nc1cccc(C(=O)O)c1	-5	32	64*	9	3	27	67*	31
O=C(CCS(=O)(=O)c1ccccc1)Nc1nc(-c2cccs2)cs1	4	27	97*	-125	-8	-12	47*	51*
Cc1cc(OCC(=O)N(C)Cc2ccccc2)ccc1Br	35	-11	-53	-2	3	-13	.	.
CC1CC2=C(NC(=S)NC2c2ccccc2F)/C(=C/c2ccccc2F)C1 (centres undefined)	4	6	8	-5	-6	-1	.	.
CCCCCc1ccc(OCCCC[n+]2ccc(C)cc2)c(CCCCC)c1	27	17	96*	.	98*	111*	86*	55*
Cc1ccn2c(NCc3ccccc3)c(-c3cccc(SC4CCCCC4)c3)nc2c1	10	99*	58*	.	.	-1	-2	.
O=C(CN(c1cccc(C(F)(F)F)c1)S(=O)(=O)c1ccc(Cl)c([N+](=O)[O-])c1)NCc1ccc(F)cc1	14	185*	100*	14	-2	1	39	95*
CC(=O)N1CCN(c2ccc(NC(=O)c3ccc4c(c3)OCCO4)cc2Cl)CC1	7	15	16	14	8	-5	.	.
C[C@H](NC(=O)c1nc[nH]c1C(=O)N[C@@H](Cc1ccccc1)C(=O)OC(C)(C)C)C(=O)OC(C)(C)C	1	.	26	25	19	-1	.	.
COc1cccc(SCC2(O)CCN(C(=O)c3ccc(Cl)cc3)CC2)c1	8	2	7	7	26	-5	.	.
CC(C)N(C(=O)Cn1c(SCC(=O)Nc2nccs2)nc2ccccc21)C(C)C	15	-11	-23	-5	4	-4	.	.
CCCn1nc(C(=O)Nc2ccc(N3CCOCC3)cc2)c2ccccc2c1=O	2	-5	51*	.	.	-2	10	.
COc1ccc(N(C(=O)CCl)C(C(=O)NC2CCCCC2)c2cccnc2)cc1 (centres undefined)	14	59	96*	3	-17	-14	100*	54*
O=C(NC1CCCCCCC1)c1cccc(S(=O)(=O)N2CCOCC2)c1	0	.	-26	.	.	.	.	.
CNc1ccccc(C(=O)/C=C/c2ccccc2OC)c1=O	6	11	6	-4	-6	-14	.	.
